The record followed here is ChEMBL document CHEMBL5329152, “Synthesis and anti-hepatocellular carcinoma evaluation of salicylic acid-modified indole trimethoxy flavonoid derivatives” (RSC Med Chem, 2023).

The structures appear in SMILES notation. Calls of active or inactive are those of the source. The calls are words filed in the database; no cut-off is given here.

The subject of assay [1] is SMMC-7721. Put plainly: Induction of apoptosis in human SMMC-7721 cells assessed as necrotic cells at 1.5 uM incubated for 48 hrs by AnnexinV-FITC/PI staining based flow cytometry (Rvb =2.51 %). In kind it is functional. Background: Flow cytometry measures light scatter and fluorescence of single cells or particles in a stream.
Assay [2] has as its system SMMC-7721. As to the kind of experiment: Inhibition of glycolysis in human SMMC-7721 cells assessed as decrease in HK2 protein expression level at 1.5 to 6 uM by western blotting analysis. In kind it is functional, cell-based. The following applies: dose 1.5-6 µM. In a few lines:
(§1)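 Cells treated at 0, 1.5, 3 or 6 μM, lysed in RIPA, and protein measured by BCA. Semi-dry transfer to PVDF, then blocking 2 h in 5% nonfat milk at room temperature. Primary antibody overnight at 4 °C, secondary at room temperature. Chemiluminescence imaging with grayscale densitometry; n = 3.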
In general terms: In western blotting, separated proteins are transferred to a membrane and probed.

Assay [3] concerns SMMC-7721. Put plainly: Induction of apoptosis in human SMMC-7721 cells assessed as late apoptotic cells at 3 uM incubated for 48 hrs by AnnexinV-FITC/PI staining based flow cytometry (Rvb =3.17 %). In kind it is functional.
Assay [4] relates to SMMC-7721. Put plainly: Induction of apoptosis in human SMMC-7721 cells assessed as early apoptotic cells at 6 uM incubated for 48 hrs by AnnexinV-FITC/PI staining based flow cytometry (Rvb =0.739 %). In kind it is functional.
For assay [5], the system named is SMMC-7721. As to the kind of experiment: Induction of apoptosis in human SMMC-7721 cells assessed as late apoptotic cells at 6 uM incubated for 48 hrs by AnnexinV-FITC/PI staining based flow cytometry (Rvb =3.17 %). The class given is functional.
Assay [6] deals with SMMC-7721. Put plainly: Induction of apoptosis in human SMMC-7721 cells assessed as necrotic cells at 6 uM incubated for 48 hrs by AnnexinV-FITC/PI staining based flow cytometry (Rvb =2.51 %). In kind it is functional.
In assay [7] the test system is SMMC-7721. Put plainly: Inhibition of glycolysis in human SMMC-7721 cells assessed as decrease in PFKM protein expression level at 1.5 to 6 uM by western blotting analysis. The following applies: dose 1.5-6 µM. In kind it is functional, cell-based. In short, it runs like this: as §1
The subject of assay [8] is SMMC-7721. As to the kind of experiment: Induction of cell cycle distribution in human SMMC-7721 cells assessed as accumulation of cells in G1 phase at 6 uM incubated for 48 hrs by PI staining based flow cytometric analysis relative to control. In kind it is functional. In short, it runs like this:
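Seeding was 1×10^4 cells per well in 6-well plates with 24 h preculture, then 48 h exposure at 0, 1.5, 3 or 6 μM. Trypsinized cells were PBS-washed and fixed overnight in cold 70% ethanol. RNase A treatment ran 30 min at 37 °C, then PI 30 min in the dark at 4 °C. Flow cytometry at 488 nm; n = 3.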

In assay [9] the target is T1, Tubulin (Homo sapiens) (UniProt P68371+Q9H4B7+P0DPH7+P68366+Q13509+Q71U36+P04350+Q3ZCM7+P07437+P68363+Q9BQE3+Q6PEY2+Q13885+Q9BVA1+Q9BUF5). As to the kind of experiment: Inhibition of tubulin in human SMMC-7721 cells assessed as dispersed nucleus at 6 uM incubated for 48 hrs by immunofluorescence assay. In kind it is cell-based. In a few lines: (§2)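 Cells grown on coverslips in 6-well plates were exposed for 48 h at 0, 1.5, 3 or 6 μM. Fixed in 4% paraformaldehyde and blocked with BSA. Probed in turn with primary antibody, Cy3-labelled goat anti-mouse IgG and DAPI. Imaged by laser scanning confocal microscopy.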

The subject of assay [10] is SMMC-7721. As to the kind of experiment: Induction of apoptosis in human SMMC-7721 cells assessed as early apoptotic cells at 3 uM incubated for 48 hrs by AnnexinV-FITC/PI staining based flow cytometry (Rvb =0.739 %). The class given is functional.
Assay [11] has as its system SMMC-7721. As to the kind of experiment: Induction of apoptosis in human SMMC-7721 cells at 1.5 uM incubated for 48 hrs by AnnexinV-FITC/PI staining based flow cytometry (reference value: 3.090 %). In kind it is functional.
In assay [12] the test system is SMMC-7721. Put plainly: Inhibition of glycolysis in human SMMC-7721 cells assessed as decrease in lactic acid production at 1.5 to 6 uM incubated for 48 hrs. The class given is functional, cell-based. Conditions: dose 1.5-6 µM. In a few lines:
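Cells seeded at 1×10^3 per well in 6-well plates and grown 24 h, then treated 48 h at 0, 1.5, 3 or 6 μM. Cell-free medium mixed with enzyme working solution and developer, held 10 min at 37 °C, then stopped. Absorbance read at 530 nm. Lactate derived against a standard, corrected for blank and sample dilution.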

Assay [13] concerns the target T1, Tubulin (Homo sapiens). As to the kind of experiment: Inhibition of tubulin in human SMMC-7721 cells assessed as disappearance of Cy3-stained tubulin at 1.5 to 6 uM incubated for 48 hrs by immunofluorescence assay. In kind it is cell-based. The following applies: dose 1.5-6 µM. In a few lines: as §2
The test system of assay [14] is SMMC-7721. As to the kind of experiment: Antitumor activity against human SMMC-7721 cells assessed as decrease in VEGF protein expression level at 1.5 to 6 uM by western blotting analysis. In kind it is functional, cell-based. The following applies: dose 1.5-6 µM. In a few lines:
as §1

Assay [15] concerns SMMC-7721. As to the kind of experiment: Induction of apoptosis in human SMMC-7721 cells at 3 uM incubated for 48 hrs by AnnexinV-FITC/PI staining based flow cytometry (reference value: 3.090 %). In kind it is functional.

Consider `COc1cc(C)ccc1C(=O)n1cc(-c2cc(=O)c3c(OC)c(OC)c(OC)cc3o2)c2ccccc21`, for which the Activity in the assay on SMMC-7721 [1] amounted to 7.98%; with SMMC-7721 [3], 11.5%; in the assay on SMMC-7721 [4], 11.6%; with SMMC-7721 [5] it was 12.7%; with SMMC-7721 [6], 10.6%; in the assay on SMMC-7721 [8], 65.15%. Besides, the Activity came to 6.57% in the assay with SMMC-7721 [10], 7.9% in the assay on SMMC-7721 [11] and 18.07% in the assay on SMMC-7721 [15]. Also, the inhibition result with SMMC-7721 [2], in the assay on SMMC-7721 [7], on Tubulin (Homo sapiens) [9], with SMMC-7721 [12] and on Tubulin (Homo sapiens) [13] was “Active” throughout. In addition, the outcome in the assay with SMMC-7721 [14] was Active.
